Assay outcomes deposited in PubChem BioAssay by Broad Institute.
MITF act = increases MITF-driven TRPM1 promoter luciferase signal; SK-MEL-5 TRPM1-promoter luciferase, 24 h; % of positive control, neutral wells = 0; activation, % at 12.5 µM; 300,000 compounds, 0.75% hits; AID 588334;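 active = mean activation of at least 80% with every replicate also reaching 80%; inconclusive = mean reaches 80% but some replicate falls short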;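 note: 0% = neutral control wells and 100% = parthenolide positive control wells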
NSD2 inh = inhibitors of human histone methyltransferase NSD2; NSD2 peptide methylation, AlphaScreen, 120 min; inhibition, % at 12.5 µM; 310,000 compounds, 0.54% hits; AID 743445; in the data active = inhibition above about 50%
Target sequence (O96028 whole entry, looked up): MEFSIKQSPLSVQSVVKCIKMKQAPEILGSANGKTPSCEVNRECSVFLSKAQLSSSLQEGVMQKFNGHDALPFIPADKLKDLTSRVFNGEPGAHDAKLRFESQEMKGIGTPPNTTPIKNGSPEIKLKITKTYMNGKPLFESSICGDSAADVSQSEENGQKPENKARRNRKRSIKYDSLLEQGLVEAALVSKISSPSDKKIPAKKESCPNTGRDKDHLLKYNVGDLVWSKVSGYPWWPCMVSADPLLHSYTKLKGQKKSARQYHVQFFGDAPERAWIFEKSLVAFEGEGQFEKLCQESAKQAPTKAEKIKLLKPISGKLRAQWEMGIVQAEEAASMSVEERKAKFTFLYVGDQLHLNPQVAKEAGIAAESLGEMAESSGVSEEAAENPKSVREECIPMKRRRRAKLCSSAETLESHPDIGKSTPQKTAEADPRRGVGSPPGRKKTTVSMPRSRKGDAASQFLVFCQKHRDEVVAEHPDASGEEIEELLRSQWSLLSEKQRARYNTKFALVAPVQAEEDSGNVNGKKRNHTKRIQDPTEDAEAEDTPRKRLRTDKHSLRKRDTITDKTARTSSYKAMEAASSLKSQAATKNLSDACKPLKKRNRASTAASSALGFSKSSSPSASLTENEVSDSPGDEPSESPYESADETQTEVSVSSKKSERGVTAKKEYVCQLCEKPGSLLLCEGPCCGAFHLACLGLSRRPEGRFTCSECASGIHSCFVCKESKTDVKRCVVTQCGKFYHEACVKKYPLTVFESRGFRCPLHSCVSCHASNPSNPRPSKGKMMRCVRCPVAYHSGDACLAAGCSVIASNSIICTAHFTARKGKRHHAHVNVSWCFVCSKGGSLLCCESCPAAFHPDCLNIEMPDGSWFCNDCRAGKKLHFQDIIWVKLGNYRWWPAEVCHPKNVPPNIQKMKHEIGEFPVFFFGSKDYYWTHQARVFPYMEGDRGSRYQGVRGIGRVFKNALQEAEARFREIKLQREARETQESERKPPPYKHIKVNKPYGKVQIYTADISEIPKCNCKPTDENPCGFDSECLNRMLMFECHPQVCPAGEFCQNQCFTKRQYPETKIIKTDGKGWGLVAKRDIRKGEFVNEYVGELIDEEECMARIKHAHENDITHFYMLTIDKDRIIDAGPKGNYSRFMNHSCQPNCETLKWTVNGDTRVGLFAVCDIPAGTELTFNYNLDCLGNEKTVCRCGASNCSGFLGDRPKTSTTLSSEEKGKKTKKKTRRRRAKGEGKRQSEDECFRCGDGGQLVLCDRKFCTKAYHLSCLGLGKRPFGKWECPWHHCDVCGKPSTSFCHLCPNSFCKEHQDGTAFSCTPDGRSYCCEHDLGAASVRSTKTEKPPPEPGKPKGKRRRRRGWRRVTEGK
Wnt act = activates Wnt/beta-catenin signaling in a reporter cell assay; activator, plate reader; activation, % at 9.35 µM; 300,000 compounds, 1.2% hits; in the data active = activation above about 30%, passing the limit was not always enough; inconclusive = no clear call, values can overlap the other calls;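 note: 0% = neutral control wells and 100% = positive control wells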
CASP6 VEID inh = caspase-6 (human) enzyme inhibition; purified caspase-6, Z-VEID-R110 cleavage fluorescence; inhibition, % at 12.5 µM; 350,000 compounds, 0.53% hits; AID 686996;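 active = mean inhibition across replicates at least about 35%, with every replicate also reaching that limit, limit read from the data; inconclusive = only one of the two criteria met; inactive = neither criterion met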;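 note: 0% = median of neutral control wells and 100% = no fluorescence left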
esBAF inh = SWI/SNF esBAF complex inhibition | mouse ES cells, Bmi1-luciferase knock-in reporter, 24 h; 100% = twice the neutral-well signal | reporter increase, % at 12.5 µM | 350,000 compounds, 2% hits; in the data active = activation above about 40%; inconclusive = no clear call, values can overlap the other calls;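 note: 0% = median of the plate's neutral control wells and 100% = double that signal; a rise in the Bmi1 reporter signal indicates esBAF inhibition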
Xi reactivation = activators of X-chromosome reactivation in mouse fibroblasts | XiGFP mouse fibroblasts, % GFP-positive cells imaging, 3 d; cells co-treated with 5-aza-dC sensitizer; scaled so ellipticine positive control = 100% | activation, % at 7.58 µM | 360,000 compounds, 0.055% hits | AID 743238;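 active = mean normalized replicate activation at least 10% and every replicate at or above 10%; inconclusive = only one of the two criteria met; inactive = mean below 10% and not all replicates reach 10%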;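 note: 0% = median of on-plate neutral control wells and 100% = ellipticine 6 µM median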
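Material: SV40-immortalized XiGFP fibroblast cells, line 68-5-11 | Buffer or medium: DMEM containing 5-aza-dC | Dosing: One concentration, pinned | Times: 3 d treatment, 15 min room-temperature fixation | Controls: Ellipticine 6 µM positive control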
An asterisk follows results filed as active; ? = inconclusive; · = no result given. An excerpt weighted towards active compounds, which were near 3% of everything screened.

SMILES	MITF act	NSD2 inh	Wnt act	CASP6 VEID inh	esBAF inh	Xi reactivation
COc1cccc(/C(C)=N/N=C(\C)c2cccc(OC)c2)c1	·	-6.4	10.7	-0.8	70.5*	0.0
Cc1cc(C)cc(NC(=O)CSc2nc3ccncc3[nH]2)c1	·	·	-1.2	2.4	-4.6	0.0
N#Cc1c(NC(=S)NC(=O)c2ccccc2)sc2c1CCC2	41.1	17.4	10.3	5.8	48.7*	0.2
COc1cc(C)ccc1OCCCOc1ccccc1Br	60.3	-3.8	9.9	·	51.6*	·
C[C@@H]1CN([C@@H](C)CO)C(=O)c2cccc(NS(C)(=O)=O)c2O[C@@H]1CN(C)Cc1ccc(Oc2ccccc2)cc1	·	·	·	-0.3	-0.5	-0.2
C[C@H]1CN(C)C(=O)c2cccc([N+](=O)[O-])c2O[C@@H]1CN(C)C(=O)OC(C)(C)C	·	·	·	·	·	0.1
O=C(NCCOc1ccccc1)c1ccccc1Cl	71.3	2.6	34.6*	-4.5	-6.3	0.0
Nc1nc(Nc2ccccc2F)sc1C(=O)c1ccccc1	100.2*	3.0	35.3*	5.3	·	0.1
Cn1cnc2cc(NC(=O)c3ccc(Cl)cc3)ccc21	55.2	·	19.3	2.8	54.4*	0.3
Nc1cc(Cl)c(N)cc1Cl	4.9	9.6	7.8	·	-6.0	·
C[C@H](CO)N1C[C@H](C)[C@H](CN(C)C(=O)Nc2ccc(-c3ccccc3)cc2)OCc2ccccc2-c2ccccc2C1=O	·	·	·	-0.8	·	0.2
O=C(Nc1ccc(N2CCOCC2)cc1)c1ccc2ncsc2c1	-2.5	0.4	7.6	-0.1	27.0	0.0
Cc1cc(O)c(C(=O)Nc2cccc(Cl)c2)c(=O)n1C	51.2	-3.0	6.4	2.7	58.8*	0.1
COc1cccc(C(=O)Nc2ccc(NC(=O)Cc3ccccc3)cc2)c1	·	-1.4	-1.0	-0.5	-4.5	0.4
O=C(OCC(=O)N1N=C(c2ccc(Cl)cc2)CC1c1ccco1)c1ccco1 (stereo not drawn)	14.7	3.3	-14.7	0.0	-1.2	0.0
COc1cccc(C(=O)O/N=C(\N)c2ccc([N+](=O)[O-])cc2)c1	15.1	-1.8	·	·	55.2*	·
CC(C)(C)C(=O)Nc1ccc(C(=O)OC2CCCCC2)cc1	104.6*	-4.0	·	-1.4	63.6*	·
O=C(NC(=S)Nc1ccccn1)c1ccc([N+](=O)[O-])cc1	78.2	-2.3	·	·	76.6*	0.0
CNC[C@H]1Oc2ncc(-c3ccc(OC)cc3)cc2C(=O)N([C@@H](C)CO)C[C@@H]1C	·	·	·	·	-9.3	0.4
Cc1ccc(C)c(NC(=O)c2cc3ccccn3n2)c1	45.3	·	50.4*	-1.6	32.7	0.1
O=C(c1ccccc1)N1CCN(C(=O)c2cc3ccccc3oc2=O)CC1	·	-4.0	-1.3	-0.8	-3.2	-0.1
COc1ccc2nc(NC(=O)c3ccc4ncsc4c3)sc2c1	?	·	·	·	67.5*	·
Cc1occc1-c1nnc(SCC(=O)Nc2nc(C(C)(C)C)cs2)o1	9.6	-0.1	-1.4	-5.3	38.6	·
O=C(Cn1cccn1)N1CCCC(N2CCN(c3cccc(C(F)(F)F)c3)CC2)C1 (stereo not drawn)	-11.0	-3.7	1.3	3.3	0.8	0.2
COc1cc(C(=O)Nc2cccc(-c3nc4cc(C)ccc4o3)c2)cc(OC)c1OC	24.1	38.2	8.3	-2.3	·	0.0
SMILES	MITF act	NSD2 inh	Wnt act	CASP6 VEID inh	esBAF inh	Xi reactivation
CCCCCc1ccc(-c2cn(Cc3ccc(C(=O)c4ccccc4)cc3)nn2)cc1	-8.5	·	3.0	1.2	53.0*	0.0
CC(C)CC#Cc1cnc2c(c1)C(=O)N([C@@H](C)CO)C[C@H](C)[C@@H](CN(C)Cc1ccccn1)O2	·	·	·	0.6	-6.4	-1.3
CC(C)c1ccc(NC(=O)c2ccc(Br)o2)cc1	89.4*	4.3	·	·	·	·
Fc1ccccc1/C=N/Nc1ccc(Cl)nn1	49.4	-2.0	0.9	-0.9	54.9*	0.0
Cc1ccc(C)c(S(=O)(=O)N2CCN(C(C)C(=O)Nc3ccccc3-c3ccccc3)CC2)c1 (stereo not drawn)	12.6	·	-1.1	35.1*	·	-0.1
C[C@H]1CN([C@@H](C)CO)C(=O)c2cc(C#CC(C)(C)O)cnc2O[C@@H]1CN(C)C(=O)CN(C)C	·	·	·	1.2	-0.1	0.1
CN1c2ccc(C#Cc3cccnc3)cc2[C@H]2[C@H](CCN2S(=O)(=O)c2ccc(F)cc2)[C@H]1CO	·	·	·	-12.0	2.8	0.1
Cc1ccc(NC(=O)CCC(=O)NNC(=O)COc2ccccc2)c(C)c1	9.2	·	-1.2	41.0*	·	0.0
